From ChEMBL document CHEMBL1153017 (Bioorg Med Chem, 2009)
Blank lines part the entries; values can stand above or below the compound they belong to.

Legend:
[1] = Chemical stability in HCl buffer of pH 1.2 simulating gastric fluid; type: physicochemical; conditions: simulated gi fluid
Method in brief: (§1)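 Hydrolysis run in pH 1.2 HCl buffer or pH 7.4 phosphate buffer, each with 1% Tween 20 and ionic strength 0.2 (KCl). Started by adding 200 µL of a 3 mg/mL methanol or acetonitrile stock to 9.8 mL of prewarmed buffer, held at 37 °C. Aliquots (20 µL) taken over time; remaining ester measured by HPLC.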

[2] = Chemical stability in phosphate buffer of pH 7.4 simulating intestinal fluid; type: physicochemical; conditions: simulated gi fluid; method in brief: as §1
[3] = organism: Homo sapiens; assay: Stability in human plasma assessed as hydrolysis half life
[4] = test system: Rattus norvegicus; assay: Gastrointestinal toxicity in Wistar rat assessed as complete damage of mucosal layer and ulceration of submucosal cells at dose equivalent to 150 mg/kg of ibuprofen, po after 24 hrs by electron microscopy; type: organism-based, Submucosa; design: dose 150 mg/kg, route oral; conditions: in vivo
Method in brief: (§2)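 Male Wistar rats (150–200 g), three per group, fasted 12 h with water available. Given a daily oral dose in 0.5% CMC (1 mL suspension) for four successive days; control group got vehicle. Food withheld until 24 h after the last dose, then rats killed. Stomachs opened along the greater curvature, rinsed in saline, and random specimens examined by scanning electron microscopy after glutaraldehyde/osmium fixation, ethanol dehydration and amyl acetate.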

[5] = test system: Rattus norvegicus; assay: Gastrointestinal toxicity in Wistar rat assessed as complete damage of mucosal layer and ulceration of submucosal cells at 150 mg/kg, po after 24 hrs by electron microscopy; type: organism-based, Submucosa; design: dose 150 mg/kg, route oral; conditions: in vivo; method in brief: as §2
[6] = test system: Rattus norvegicus; assay: Antiinflammatory activity in Wistar rat assessed as inhibition of carrageenan-induced paw edema at 150 mg/kg, po administered 30 mins before carrageenan challenge measured after 5 hrs; type: functional
Method in brief: (§3)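 Rats dosed orally with a suspension in 0.5% w/v aqueous carboxymethyl cellulose; controls got vehicle alone. 30 min later, 0.1 mL of fresh 1% carrageenan in normal saline injected subplantar into the right hind paw. Paw thickness measured by skin caliper at 0.5, 1, 2, 3, 4 and 5 h. % edema inhibition = [(VR−VL)control − (VR−VL)treated]/(VR−VL)control × 100. Values are means ± SEM.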

[7] = test system: Rattus norvegicus; assay: Antiinflammatory activity in Wistar rat assessed as inhibition of carrageenan-induced paw edema at 150 mg/kg, po administered 30 mins before carrageenan challenge measured after 0.5 hrs; type: functional; method in brief: as §3
[8] = test system: Rattus norvegicus; assay: Antiinflammatory activity in Wistar rat assessed as inhibition of carrageenan-induced paw edema at 150 mg/kg, po administered 30 mins before carrageenan challenge measured after 4 hrs; type: functional; method in brief: as §3
[9] = test system: Rattus norvegicus; assay: Antiinflammatory activity in Wistar rat assessed as inhibition of carrageenan-induced paw edema at 150 mg/kg, po administered 30 mins before carrageenan challenge measured after 1 hr; type: functional; method in brief: as §3
[10] = test system: Rattus norvegicus; assay: Antiinflammatory activity in Wistar rat assessed as inhibition of carrageenan-induced paw edema at 150 mg/kg, po administered 30 mins before carrageenan challenge measured after 3 hrs; type: functional; method in brief: as §3
[11] = test system: Rattus norvegicus; assay: Antiinflammatory activity in Wistar rat assessed as inhibition of carrageenan-induced paw edema at 150 mg/kg, po administered 30 mins before carrageenan challenge measured after 2 hrs; type: functional; method in brief: as §3
[12] = test system: Rattus norvegicus; assay: Antiinflammatory activity in Wistar rat assessed as inhibition of carrageenan-induced paw edema at 20 mg/kg, po administered 30 mins before carrageenan challenge measured after 2 hrs; type: functional; method in brief: as §3
[13] = test system: Rattus norvegicus; assay: Antiinflammatory activity in Wistar rat assessed as inhibition of carrageenan-induced paw edema at 20 mg/kg, po administered 30 mins before carrageenan challenge measured after 5 hrs; type: functional; method in brief: as §3
[14] = test system: Rattus norvegicus; assay: Antiinflammatory activity in Wistar rat assessed as inhibition of carrageenan-induced paw edema at 20 mg/kg, po administered 30 mins before carrageenan challenge measured after 3 hrs; type: functional; method in brief: as §3
[15] = test system: Rattus norvegicus; assay: Antiinflammatory activity in Wistar rat assessed as inhibition of carrageenan-induced paw edema at 20 mg/kg, po administered 30 mins before carrageenan challenge measured after 0.5 hrs; type: functional; method in brief: as §3
[16] = test system: Rattus norvegicus; assay: Antiinflammatory activity in Wistar rat assessed as inhibition of carrageenan-induced paw edema at 20 mg/kg, po administered 30 mins before carrageenan challenge measured after 4 hrs; type: functional; method in brief: as §3
[17] = test system: Rattus norvegicus; assay: Antiinflammatory activity in Wistar rat assessed as inhibition of carrageenan-induced paw edema at 20 mg/kg, po administered 30 mins before carrageenan challenge measured after 1 hr; type: functional; method in brief: as §3
[18] = organism: Rattus norvegicus; assay: animal or person; conditions: Wistar, po, read-out: INH
[19] = organism: Rattus norvegicus; assay: animal or person; conditions: Wistar, po, read-out: INH; remark: listed apart in the source
[20] = organism: Rattus norvegicus; assay: animal or person; conditions: Wistar, po, read-out: INH; remark: listed apart in the source
[21] = organism: Rattus norvegicus; assay: animal or person; conditions: Wistar, po, read-out: INH; remark: listed apart in the source
[22] = organism: Rattus norvegicus; assay: animal or person; conditions: Wistar, po, read-out: INH; remark: listed apart in the source
[23] = organism: Rattus norvegicus; assay: animal or person; conditions: Wistar, po, read-out: INH; remark: listed apart in the source

SMILES: Cc1cccc(Nc2ccccc2C(=O)OCn2c(=O)oc3ccc(Cl)cc32)c1C
- Stability [1]: Stable
- Stability [2]: 1 days

SMILES: CC(C)Cc1ccc(C(C)C(=O)O)cc1 (stereo not drawn) [IBUPROFEN]
- Activity [5]: Toxic
- inhibition in vivo at 150 mg/kg [6]: 41.7%
- inhibition in vivo at 150 mg/kg [7]: 16.7%
- inhibition in vivo at 150 mg/kg [8]: 50%
- inhibition in vivo at 150 mg/kg [9]: 16.7%
- inhibition in vivo at 150 mg/kg [10]: 62.5%
- inhibition in vivo at 150 mg/kg [11]: 45.8%

SMILES: Cc1cccc(Nc2ccccc2C(=O)O)c1C [MEFENAMIC ACID]
- inhibition in vivo at 20 mg/kg [12]: 33.3%
- inhibition in vivo at 20 mg/kg [13]: 33.3%
- inhibition in vivo at 20 mg/kg [14]: 41.7%
- inhibition in vivo at 20 mg/kg [15]: 16.7%
- inhibition in vivo at 20 mg/kg [16]: 45.8%
- inhibition in vivo at 20 mg/kg [17]: 18.3%

SMILES: COc1ccc2cc([C@H](C)C(=O)O)ccc2c1 [NAPROXEN]
- inhibition in vivo at 40 mg/kg [18]: 9.4%
- inhibition in vivo at 40 mg/kg [19]: 46.9%
- inhibition in vivo at 40 mg/kg [20]: 28.1%
- inhibition in vivo at 40 mg/kg [21]: 16.3%
- inhibition in vivo at 40 mg/kg [22]: 18.8%
- inhibition in vivo at 40 mg/kg [23]: 37.5%

Further lines, with some results ahead:

- Stability [1]: Stable
- Stability [2]: 1 days
- half-life [3]: 34 min
SMILES: COc1ccc2cc(C(C)C(=O)OCn3c(=O)oc4ccc(Cl)cc43)ccc2c1 (stereo not drawn)

- Stability [1]: Stable
- Stability [2]: 1 days
- half-life [3]: 37 min
SMILES: CC(C)Cc1ccc(C(C)C(=O)OCn2c(=O)oc3ccc(Cl)cc32)cc1 (stereo not drawn)
- Activity [4]: Non-toxic
